Results on five compounds are retold here after ChEMBL document CHEMBL4308828, “Fragment Based Optimization of Metabotropic Glutamate Receptor 2 (mGluR2) Positive Allosteric Modulators in the Absence of Structural Information” (J Med Chem, 2018).

The nature of data set [1]: Plasma concentration in mouse at 30 mg/kg, po. It counts as ADME, organism-based. Particulars: in vivo. An outline of the steps:
(§1)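 Mice dosed orally at 30 mg/kg; plasma, brain and unbound plasma concentrations measured.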

A short description of data set [2]: Drug uptake in mouse brain at 30 mg/kg, po. It counts as ADME, organism-based. To be noted: in vivo, read-out: Drug uptake. The gist of the method: as §1
The nature of data set [3]: Intrinsic clearance in Wistar rat liver microsomes at 2.5 uM. It counts as ADME, Microsome. An outline of the steps: (§2)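 Liver microsomes (0.5 mg/mL) of human, Wistar rat or NMRI mouse; compound 2.5 μM initial, incubated for various times. Intrinsic clearance (mL/min·g liver) taken as rate of compound consumption under first-order conditions, Clint = Vmax/KM or V/S when S ≪ KM.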

For data set [4], the target named is Metabotropic glutamate receptor 2 (Homo sapiens, UniProt Q14416). Description: Positive allosteric modulation of human mGluR2 expressed in human Chem1 cells assessed as increase in glutamate-induced intracellular calcium influx preincubated for 30 mins followed by glutamate addition by calcium-5 dye based fluorometric assay. It counts as functional, cell-based. The gist of the method: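 Chem-1 cells stably expressing human mGlu2, 30000 cells/well, overnight at 37 °C. Loaded with Calcium 5 dye (30 min, 37 °C) in buffer with GPT/pyruvate, washed, then compound or vehicle 30 min at 37 °C. Glutamate at EC5-EC20 added after 20 s baseline; fluorescence 485/525 nm read 40 s. ΔF/F from multiple wells; sigmoid fits give EC50, three independent experiments. Final DMSO 1%.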
Metabotropic glutamate receptor 2, sequence (Q14416 whole entry): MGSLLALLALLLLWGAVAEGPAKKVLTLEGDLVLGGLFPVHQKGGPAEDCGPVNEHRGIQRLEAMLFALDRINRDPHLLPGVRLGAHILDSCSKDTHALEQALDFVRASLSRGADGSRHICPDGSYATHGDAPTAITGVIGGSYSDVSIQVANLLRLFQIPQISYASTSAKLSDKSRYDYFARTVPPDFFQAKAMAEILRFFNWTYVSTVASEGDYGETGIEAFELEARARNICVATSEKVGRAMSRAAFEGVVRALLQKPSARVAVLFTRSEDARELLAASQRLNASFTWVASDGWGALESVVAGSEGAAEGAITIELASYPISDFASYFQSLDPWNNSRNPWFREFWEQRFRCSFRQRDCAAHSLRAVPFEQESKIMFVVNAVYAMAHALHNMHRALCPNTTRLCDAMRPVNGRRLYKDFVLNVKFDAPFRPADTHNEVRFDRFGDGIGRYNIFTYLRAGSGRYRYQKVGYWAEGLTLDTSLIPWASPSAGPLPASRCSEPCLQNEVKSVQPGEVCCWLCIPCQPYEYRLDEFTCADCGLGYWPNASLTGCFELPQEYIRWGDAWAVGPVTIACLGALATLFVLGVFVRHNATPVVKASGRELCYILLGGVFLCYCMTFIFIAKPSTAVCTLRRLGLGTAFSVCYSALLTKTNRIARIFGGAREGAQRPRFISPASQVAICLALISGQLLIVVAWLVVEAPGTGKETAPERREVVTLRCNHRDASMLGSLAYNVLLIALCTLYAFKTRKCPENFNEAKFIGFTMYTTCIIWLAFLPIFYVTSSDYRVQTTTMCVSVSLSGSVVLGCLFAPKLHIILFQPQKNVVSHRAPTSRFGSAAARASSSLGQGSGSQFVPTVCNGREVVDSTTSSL

For data set [5], the system named is Mus musculus. Description: Antipsychotic activity in ip dosed ddY mouse assessed as inhibition of PCP-induced hyperlocomotion pretreated followed by PCP addition measured after 60 mins by passive infrared sensor method. It counts as functional. An outline of the steps:
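Male ddY mice, 6 weeks old, acclimated 60 min in test cage, dosed i.p., then immediately PCP 2.5 mg/kg s.c.; locomotor activity recorded 60 min by passive infrared sensor system; ED50 reported.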

Data set [6] is described as follows: Unbound plasma concentration in mouse at 30 mg/kg, po. It counts as ADME, organism-based. Particulars: in vivo. An outline of the steps: as §1
Data set [7] can be described thus: Intrinsic clearance in NMRI mouse liver microsomes at 2.5 uM. It counts as ADME, Microsome. An outline of the steps:
as §2
Background: Liver microsomes are a subcellular fraction often used to study metabolism.

Data set [8] can be described thus: Intrinsic clearance in human liver microsomes at 2.5 uM. It counts as ADME, Microsome. An outline of the steps: as §2
A short description of data set [9]: Protein binding in mouse plasma. It counts as ADME, cell-free. Particulars: read-out: PPB (converted).
A short description of data set [10]: Protein binding in rat plasma. To be noted: read-out: PPB (converted). It counts as ADME, cell-free.
Data set [11] deals with T1, Nuclear receptor subfamily 1 group I member 2 (Homo sapiens, UniProt O75469).
T1 sequence (O75469 whole entry): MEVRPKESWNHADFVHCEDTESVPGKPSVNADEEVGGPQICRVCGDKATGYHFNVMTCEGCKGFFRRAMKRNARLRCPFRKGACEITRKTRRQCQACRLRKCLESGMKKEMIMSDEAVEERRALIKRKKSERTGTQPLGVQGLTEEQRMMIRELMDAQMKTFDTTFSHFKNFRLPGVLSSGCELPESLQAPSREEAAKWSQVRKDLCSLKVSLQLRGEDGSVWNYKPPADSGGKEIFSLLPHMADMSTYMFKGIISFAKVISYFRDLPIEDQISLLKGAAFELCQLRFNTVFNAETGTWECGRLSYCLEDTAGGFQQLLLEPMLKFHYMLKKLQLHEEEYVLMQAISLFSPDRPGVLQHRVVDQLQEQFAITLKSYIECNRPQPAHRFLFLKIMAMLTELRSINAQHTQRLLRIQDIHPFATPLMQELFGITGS
Description: Activation of PXR (unknown origin) assessed as CYP induction. It counts as ADME.

The test system of data set [12] is Mus musculus. As to the kind of experiment: Inhibition of DOI-induced head twitches in ip dosed ddY mouse pretreated for 20 mins followed by DOI addition measured after 8 mins. It counts as functional. The gist of the method:
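Male ddY mice, 6 weeks old, dosed i.p. 20 min before DOI 0.75 mg/kg s.c.; head twitches counted in transparent cylinder from 10 to 18 min after DOI.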

The target in another data set is T2, Cytochrome P450 1A2 (Homo sapiens, UniProt P05177).
T2 sequence (P05177 whole entry): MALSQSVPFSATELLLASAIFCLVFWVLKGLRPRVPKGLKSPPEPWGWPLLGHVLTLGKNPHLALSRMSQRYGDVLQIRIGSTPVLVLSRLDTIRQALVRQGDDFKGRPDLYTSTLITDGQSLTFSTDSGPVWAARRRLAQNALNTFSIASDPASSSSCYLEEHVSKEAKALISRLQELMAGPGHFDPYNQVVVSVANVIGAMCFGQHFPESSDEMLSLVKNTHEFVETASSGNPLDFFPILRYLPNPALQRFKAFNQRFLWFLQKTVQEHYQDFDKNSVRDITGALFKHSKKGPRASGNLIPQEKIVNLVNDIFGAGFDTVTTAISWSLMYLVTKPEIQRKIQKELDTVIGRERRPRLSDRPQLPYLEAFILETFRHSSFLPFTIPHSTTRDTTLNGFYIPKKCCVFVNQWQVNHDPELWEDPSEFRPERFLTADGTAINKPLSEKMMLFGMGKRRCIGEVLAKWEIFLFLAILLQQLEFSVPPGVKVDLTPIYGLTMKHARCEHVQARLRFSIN
As to the kind of experiment: Inhibition of CYP1A2 (unknown origin). It counts as ADME.

Data set [13] can be described thus: Lipophilicity, log D of the compound at pH 7.4. It counts as physicochemical. To be noted: buffer.
A further data set has as its target Cytochrome P450 2D6 (Homo sapiens, UniProt P10635). As to the kind of experiment: Inhibition of CYP2D6 (unknown origin). It counts as ADME.
For the next data set, the target named is Cytochrome P450 3A4 (Homo sapiens, UniProt P08684). Description: Inhibition of CYP3A4 (unknown origin). It counts as ADME.
Cytochrome P450 3A4, sequence (P08684 whole entry): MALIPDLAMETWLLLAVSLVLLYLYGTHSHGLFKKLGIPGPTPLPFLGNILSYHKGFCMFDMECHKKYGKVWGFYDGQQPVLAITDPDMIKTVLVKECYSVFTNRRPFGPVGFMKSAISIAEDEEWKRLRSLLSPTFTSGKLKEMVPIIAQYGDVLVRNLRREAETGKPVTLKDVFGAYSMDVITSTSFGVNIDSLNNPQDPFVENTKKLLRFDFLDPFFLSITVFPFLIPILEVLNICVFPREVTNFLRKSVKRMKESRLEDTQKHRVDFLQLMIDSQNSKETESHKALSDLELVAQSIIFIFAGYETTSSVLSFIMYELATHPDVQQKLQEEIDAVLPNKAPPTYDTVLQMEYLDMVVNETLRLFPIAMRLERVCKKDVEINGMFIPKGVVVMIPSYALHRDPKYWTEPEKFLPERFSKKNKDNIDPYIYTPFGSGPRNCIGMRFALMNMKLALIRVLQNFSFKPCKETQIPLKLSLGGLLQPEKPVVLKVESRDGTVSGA
Data set [14] in a line: Kinetic aqueous solubility of the compound in pH 7.4 solution. It counts as physicochemical. To be noted: aqueous pH 7.4 solution, read-out: Kinetic_solubility.
The next data set addresses Cytochrome P450 2C9 (Homo sapiens, UniProt P11712). As to the kind of experiment: Inhibition of CYP2C9 (unknown origin). It counts as ADME.
The species entered for the next data set is Homo sapiens. As to the kind of experiment: Binding affinity to sodium channel site 2 (unknown origin) at 10 uM relative to control.
In data set [15] the target is T3, Androgen receptor (Homo sapiens) (UniProt P10275).
T3 sequence (whole entry): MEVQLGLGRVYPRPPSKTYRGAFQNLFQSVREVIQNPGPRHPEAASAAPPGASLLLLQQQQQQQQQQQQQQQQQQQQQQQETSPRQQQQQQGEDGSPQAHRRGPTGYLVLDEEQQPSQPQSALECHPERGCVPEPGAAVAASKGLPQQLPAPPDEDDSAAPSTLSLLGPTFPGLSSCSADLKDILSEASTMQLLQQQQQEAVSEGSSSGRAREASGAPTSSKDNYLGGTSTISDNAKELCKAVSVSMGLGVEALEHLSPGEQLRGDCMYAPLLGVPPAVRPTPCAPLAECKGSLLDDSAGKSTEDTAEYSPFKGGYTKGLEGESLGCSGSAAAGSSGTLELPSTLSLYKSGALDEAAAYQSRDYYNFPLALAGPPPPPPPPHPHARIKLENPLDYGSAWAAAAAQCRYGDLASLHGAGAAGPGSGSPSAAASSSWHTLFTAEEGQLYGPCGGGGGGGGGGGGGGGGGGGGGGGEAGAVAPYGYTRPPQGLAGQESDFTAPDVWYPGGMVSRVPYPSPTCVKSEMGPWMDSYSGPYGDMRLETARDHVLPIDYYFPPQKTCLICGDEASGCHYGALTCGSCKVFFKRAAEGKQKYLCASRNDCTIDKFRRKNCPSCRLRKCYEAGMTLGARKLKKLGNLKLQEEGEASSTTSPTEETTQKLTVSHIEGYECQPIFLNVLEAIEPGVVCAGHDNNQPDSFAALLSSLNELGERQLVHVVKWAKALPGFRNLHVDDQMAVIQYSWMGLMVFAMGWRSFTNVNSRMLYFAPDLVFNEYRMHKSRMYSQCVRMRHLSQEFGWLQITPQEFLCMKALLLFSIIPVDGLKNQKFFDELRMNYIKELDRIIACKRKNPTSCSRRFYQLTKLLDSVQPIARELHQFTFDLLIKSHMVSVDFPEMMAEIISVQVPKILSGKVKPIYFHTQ
Description: Binding affinity to AR (unknown origin) at 10 uM relative to control.

pEC50, pIC50: −log10 of the molar value. In brackets after ≈: the same amount, converted by molar mass.

In general, pEC50 refers to the negative decadic logarithm of the EC50, by convention in mol/L. As usually defined, the ED50 is the dose that gives a 50% effect, or the effect in half of the subjects. The pIC50 is the IC50 on a negative log10 scale, so that one unit is a factor of ten. Broadly, the logD is lipophilicity at a set pH, counting ionised and neutral species. Lower therefore signals a more hydrophilic compound.

Cytochrome P450 2D6, sequence (P10635 whole entry): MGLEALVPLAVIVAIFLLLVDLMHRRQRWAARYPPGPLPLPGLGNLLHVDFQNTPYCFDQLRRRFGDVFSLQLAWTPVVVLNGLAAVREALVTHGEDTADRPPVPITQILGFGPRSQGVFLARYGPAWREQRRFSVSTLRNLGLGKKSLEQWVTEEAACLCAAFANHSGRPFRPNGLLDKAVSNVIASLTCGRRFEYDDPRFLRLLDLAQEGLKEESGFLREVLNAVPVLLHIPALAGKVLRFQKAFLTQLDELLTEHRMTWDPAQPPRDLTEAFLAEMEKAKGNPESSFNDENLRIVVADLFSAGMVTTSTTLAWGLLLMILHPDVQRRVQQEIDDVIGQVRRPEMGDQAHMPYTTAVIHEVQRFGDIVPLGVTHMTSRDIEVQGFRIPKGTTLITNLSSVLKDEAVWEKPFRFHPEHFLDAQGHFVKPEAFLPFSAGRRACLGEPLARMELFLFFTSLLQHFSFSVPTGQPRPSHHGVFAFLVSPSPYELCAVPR
Cytochrome P450 2C9, sequence (P11712 whole entry): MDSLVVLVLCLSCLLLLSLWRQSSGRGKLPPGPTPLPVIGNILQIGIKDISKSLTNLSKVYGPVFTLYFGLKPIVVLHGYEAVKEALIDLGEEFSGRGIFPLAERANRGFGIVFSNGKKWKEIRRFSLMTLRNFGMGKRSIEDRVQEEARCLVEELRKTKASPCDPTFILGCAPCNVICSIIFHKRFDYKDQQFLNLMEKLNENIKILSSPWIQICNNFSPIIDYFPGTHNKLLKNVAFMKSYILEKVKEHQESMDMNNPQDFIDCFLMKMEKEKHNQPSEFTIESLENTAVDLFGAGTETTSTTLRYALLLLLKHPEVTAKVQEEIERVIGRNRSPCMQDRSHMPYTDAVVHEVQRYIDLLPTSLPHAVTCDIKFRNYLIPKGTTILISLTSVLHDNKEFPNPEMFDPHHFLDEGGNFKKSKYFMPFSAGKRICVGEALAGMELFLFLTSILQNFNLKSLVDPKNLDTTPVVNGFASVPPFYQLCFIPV

As for `Fc1cc(Cl)ccc1-c1ccc(Cn2nnc3c(Br)cccc32)cn1`, the values for the concentration in data set [1] and in data set [2] were 20 µM and 7.1 µM, respectively. Further, the Intrinsic clearance in data set [3] worked out at 0.4 mL/min/g; in data set [7] it was 3.8 mL/min/g; in data set [8], 0.1 mL/min/g. The pEC50 in data set [4] was 8.22. The median effective dose (ED50) in the data set on Mus musculus [5] amounted to 47 mg/kg. Besides, the “Cp(f)” value in data set [6] is 0.081 µM.

With `FC(F)(F)c1cccc2c1nnn2CC1CC1`, the fraction unbound in data set [9] was 0.145; in [10], 0.1. Also, the concentration in [1] came out at 12.1 µM; in [2], 13.1 µM. Further, in data set [11], the MEC stood at 7 µM. The median effective dose (ED50) is 29.7 mg/kg in the data set with Mus musculus [12] and 57.6 mg/kg in the data set with Mus musculus [5]. The pIC50 on Cytochrome P450 1A2, against Cytochrome P450 2D6, against Cytochrome P450 3A4 and at Cytochrome P450 2C9 was below 5.00 throughout. For the same compound, in [13], the pH-dependent lipophilicity (logD) is 3.08. Moreover, the Intrinsic clearance turned out to be 0.3 mL/min/g in data set [3], 1.4 mL/min/g in data set [7] and 0.3 mL/min/g in [8]. In addition, in data set [4], the pEC50 was 6.83. The “Cp(f)” value in data set [6] was found to be 1.75 µM. For the same compound, in data set [14], the solubility kinetic was 409 µg/mL (≈ 1700 µM).

As for `Fc1cc(Cl)ccc1-c1ccc(Cn2nnc3ccccc32)cn1`, the figures for the fraction unbound in [9] and in data set [10] were 0.008 and 0.006, respectively. Also, the concentration was determined as 2 µM in data set [1] and 1.4 µM in data set [2]. Besides, the MEC in [11] amounted to 7.7 µM. Also, the negative-log IC50 (pIC50) at Cytochrome P450 1A2 was below 5.00; on Cytochrome P450 2D6, below 5.00; against Cytochrome P450 3A4 it was below 5.00; at Cytochrome P450 2C9, 5.18. Moreover, the logD in [13] amounted to 5.48. Further, the results for the Intrinsic clearance in [3], in data set [7] and in [8] were 0.8 mL/min/g, 3.4 mL/min/g and 0.01 mL/min/g, respectively. The pEC50 in data set [4] was 7.30. The Activity stood at 50% in the data set filed under Homo sapiens and 77% in [15]. Moreover, in the data set on Mus musculus [5], the 50% effective dose (ED50) was above 100 mg/kg. Moreover, the “Cp(f)” value in [6] is 0.015 µM. The solubility kinetic in [14] is 3 µg/mL (≈ 8.86 µM).

For `Fc1ccc(Cn2nnc3c(Br)cccc32)c(Cl)c1`, the values for the Intrinsic clearance in data set [3], in [7] and in data set [8] were 3.5 mL/min/g, 3 mL/min/g and 1.8 mL/min/g, respectively. For the same compound, the pEC50 in data set [4] is 6.72.

With `FC(F)(F)c1cc(Br)c2nnn(CC3CC3)c2c1`, the values for the Intrinsic clearance in [3], in data set [7] and in data set [8] were 0.2 mL/min/g, 7.7 mL/min/g and 0.1 mL/min/g, respectively. In addition, the pEC50 in data set [4] was 6.85.
